{"source": "paper PMC4143770", "about": "(Scientific Reports, 2014)", "key": {"[1]": {"system": "BoHex (glycoconjugate-lytic β-GlcNAcase)", "experiment": "Inhibition of BoHex", "type": "biochemical, bovine", "in_short": "(§1)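 Purchased bovine Hex, recombinant O. furnacalis OfHex2 and the OfHex1 W490A mutant were assayed at 25°C with pNP-β-GlcNAc. Reactions were stopped with 0.5 M Na2CO3 and A405 was recorded. Where Ki was determined, substrate was 0.075, 0.125 and 0.2 mM, with values from linear Dixon-plot fits. W490A was also tested at 100 µM inhibitor.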"}, "[2]": {"target": "HsHex (human glycoconjugate-lytic β-GlcNAcase) (Homo sapiens, UniProt P07686)", "sequence (P07686 122-311 limits assumed)": "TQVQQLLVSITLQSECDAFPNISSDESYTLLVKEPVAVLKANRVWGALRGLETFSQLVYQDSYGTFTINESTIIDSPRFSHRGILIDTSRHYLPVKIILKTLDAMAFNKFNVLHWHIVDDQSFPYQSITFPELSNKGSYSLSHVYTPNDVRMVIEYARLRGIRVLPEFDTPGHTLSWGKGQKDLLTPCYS", "sequence (P07686 315-556 limits assumed)": "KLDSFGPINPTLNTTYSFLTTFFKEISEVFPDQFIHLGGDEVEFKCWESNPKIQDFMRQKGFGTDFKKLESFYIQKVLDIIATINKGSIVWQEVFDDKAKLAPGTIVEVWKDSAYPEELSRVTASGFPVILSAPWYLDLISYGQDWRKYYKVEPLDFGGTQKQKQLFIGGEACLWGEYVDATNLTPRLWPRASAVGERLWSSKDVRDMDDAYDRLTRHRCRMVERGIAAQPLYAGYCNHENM", "experiment": "Inhibition of HsHex, pNP-β-GlcNAc substrate, Dixon plots", "type": "biochemical"}, "[3]": {"target": "T1, OfHex1 (chitinolytic β-GlcNAcase) (Ostrinia furnacalis, UniProt Q06GJ0)", "T1 sequence (Q06GJ0 23-594)": "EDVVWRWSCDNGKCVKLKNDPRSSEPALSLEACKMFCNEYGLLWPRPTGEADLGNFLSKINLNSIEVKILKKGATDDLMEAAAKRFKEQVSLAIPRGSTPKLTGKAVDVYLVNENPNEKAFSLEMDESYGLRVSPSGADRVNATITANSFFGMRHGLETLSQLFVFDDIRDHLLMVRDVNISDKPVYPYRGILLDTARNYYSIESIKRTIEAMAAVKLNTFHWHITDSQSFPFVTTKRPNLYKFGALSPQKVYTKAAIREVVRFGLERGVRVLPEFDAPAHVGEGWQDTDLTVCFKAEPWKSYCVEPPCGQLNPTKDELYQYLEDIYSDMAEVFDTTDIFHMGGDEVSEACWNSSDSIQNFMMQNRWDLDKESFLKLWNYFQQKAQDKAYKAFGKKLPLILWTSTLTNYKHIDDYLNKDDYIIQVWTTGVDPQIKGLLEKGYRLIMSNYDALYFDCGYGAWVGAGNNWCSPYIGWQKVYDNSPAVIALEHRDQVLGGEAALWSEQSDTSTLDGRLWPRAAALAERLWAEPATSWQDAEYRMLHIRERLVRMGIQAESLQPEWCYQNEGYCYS", "experiment": "Inhibition of OfHex1, pNP-β-GlcNAc substrate, Dixon plots", "type": "biochemical", "in_short": "(§2)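 Recombinant O. furnacalis OfHex1, recombinant S. marcescens SmChb and purchased T. viride TvHex were assayed at 25°C with pNP-β-GlcNAc in 20 mM sodium phosphate, pH 6.0. After incubation, 0.5 M Na2CO3 was added and A405 measured. Ki used substrate at 0.075, 0.125 and 0.2 mM and an enzyme-specific inhibitor range. Ki and inhibition type came from linear Dixon-plot fitting.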"}, "[4]": {"target": "T2, OfHex1 (W490A) (Ostrinia furnacalis, UniProt Q06GJ0, W490A)", "T2 sequence (Q06GJ0 23-594 W490A)": "T1 sequence (Q06GJ0 23-594) with W468A", "experiment": "Inhibition of mutant OfHex1-W490A", "type": "biochemical", "in_short": "as §1"}, "[5]": {"target": "T3, SpHex (chitinolytic β-GlcNAcase) (Streptomyces plicatus, UniProt O85361)", "T3 sequence (O85361 1-506)": "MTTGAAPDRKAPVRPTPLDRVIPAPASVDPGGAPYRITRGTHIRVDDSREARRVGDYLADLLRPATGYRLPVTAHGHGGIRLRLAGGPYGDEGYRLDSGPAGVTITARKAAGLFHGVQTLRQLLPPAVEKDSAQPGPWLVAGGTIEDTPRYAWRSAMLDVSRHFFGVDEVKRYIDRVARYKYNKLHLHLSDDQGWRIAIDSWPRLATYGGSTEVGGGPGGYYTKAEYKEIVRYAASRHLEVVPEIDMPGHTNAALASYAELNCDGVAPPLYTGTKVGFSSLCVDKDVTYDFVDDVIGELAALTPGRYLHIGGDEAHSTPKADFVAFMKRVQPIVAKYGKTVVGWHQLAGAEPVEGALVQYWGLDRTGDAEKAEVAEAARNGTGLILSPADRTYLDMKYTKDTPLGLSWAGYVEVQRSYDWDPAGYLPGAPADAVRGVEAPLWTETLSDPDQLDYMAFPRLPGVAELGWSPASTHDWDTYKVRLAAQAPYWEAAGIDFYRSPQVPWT", "experiment": "Inhibition of SpHex", "type": "biochemical"}, "[6]": {"system": "CeHex (glycoconjugate-lytic β-GlcNAcase)", "experiment": "Inhibition of CeHex", "type": "biochemical, Canavalia ensformis"}, "[7]": {"target": "T4, SmChb (chitinolytic β-GlcNAcase) (Serratia marcescens, UniProt Q54468)", "T4 sequence (Q54468 28-885)": "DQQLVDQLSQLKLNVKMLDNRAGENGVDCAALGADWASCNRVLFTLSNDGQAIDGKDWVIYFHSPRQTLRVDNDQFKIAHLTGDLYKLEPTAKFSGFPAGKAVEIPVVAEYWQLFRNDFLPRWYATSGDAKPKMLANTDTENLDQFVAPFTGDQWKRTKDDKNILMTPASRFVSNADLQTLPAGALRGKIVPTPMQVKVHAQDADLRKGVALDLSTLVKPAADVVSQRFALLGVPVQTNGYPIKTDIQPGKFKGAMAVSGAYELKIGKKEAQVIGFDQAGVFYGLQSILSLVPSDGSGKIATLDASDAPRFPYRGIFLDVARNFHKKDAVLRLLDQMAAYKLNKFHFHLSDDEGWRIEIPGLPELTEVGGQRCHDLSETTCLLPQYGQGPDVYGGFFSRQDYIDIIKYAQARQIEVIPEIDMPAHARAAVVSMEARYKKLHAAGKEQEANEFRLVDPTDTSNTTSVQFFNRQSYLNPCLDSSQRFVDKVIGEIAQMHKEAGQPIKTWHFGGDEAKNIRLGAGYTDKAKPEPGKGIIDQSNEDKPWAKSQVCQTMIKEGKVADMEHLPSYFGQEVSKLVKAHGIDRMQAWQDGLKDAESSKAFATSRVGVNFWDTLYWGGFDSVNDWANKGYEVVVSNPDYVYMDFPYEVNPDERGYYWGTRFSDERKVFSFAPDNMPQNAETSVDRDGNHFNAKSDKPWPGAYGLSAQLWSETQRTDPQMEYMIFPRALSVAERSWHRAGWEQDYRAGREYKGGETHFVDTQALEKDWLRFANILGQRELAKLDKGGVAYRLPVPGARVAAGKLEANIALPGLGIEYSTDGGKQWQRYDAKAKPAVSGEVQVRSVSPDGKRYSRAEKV", "experiment": "Inhibition of SmChb", "type": "biochemical", "in_short": "as §2"}, "[8]": {"system": "OfHex2 (glycoconjugate-lytic β-GlcNAcase)", "experiment": "Inhibition of OfHex2", "type": "biochemical, O. furnacalis", "in_short": "as §1"}, "[9]": {"target": "TvHex (chitinolytic β-GlcNAcase)", "experiment": "Inhibition of TvHex", "type": "biochemical, Trichoderma viride", "conditions": "read-out: Ki for TvHex; pNP-β-GlcNAc, pH 6.0", "in_short": "as §2"}, "[10]": {"system": "glycoconjugate-lytic β-GlcNAcases from plant and human", "conditions": "cited from earlier work"}}, "note": "Residue numbers refer to the chain shown, from its start."}
{"smiles": "Cc1nnc(CNCCN2C(=O)c3cccc4c(N(C)C)ccc(c34)C2=O)s1", "note": "[Q2, 6-(dimethylamino)-2-(2-(((5-methyl-1,3,4-thiadiazol-2-yl)methyl)amino)ethyl)-1H-benzo[de]isoquinoline-1,3(2H)-dione]", "values": [{"measurement": "Inhibition of BoHex", "setting": "[1]", "value": "does not inhibit"}, {"measurement": "Ki", "setting": "[2]", "value": "> 100", "unit": "µM"}, {"measurement": "Inhibition of HsHex at 100 µM", "setting": "[2]; 100 µM", "value": "does not inhibit"}, {"measurement": "Ki", "setting": "[3]", "value": 0.31, "unit": "µM"}, {"measurement": "Type of inhibition toward OfHex1 (Dixon plots)", "setting": "[3]", "value": "competitive"}, {"measurement": "Increment in inhibitory activity against OfHex1 compared to Q1", "setting": "[3]; Q2 versus Q1, from Ki", "value": 13, "unit": "fold"}, {"measurement": "Ki", "setting": "[4]", "value": "> 100", "unit": "µM"}, {"measurement": "Ki", "setting": "[5]", "value": 74.8, "unit": "µM"}, {"measurement": "Inhibition of CeHex", "setting": "[6]", "value": "does not inhibit"}, {"measurement": "Ki", "setting": "[7]", "value": 8.25, "unit": "µM"}, {"measurement": "Inhibition of OfHex2", "setting": "[8]", "value": "does not inhibit"}, {"measurement": "Ki", "setting": "[9]", "value": 25, "unit": "µM"}]}
{"smiles": "CC(=O)NC1C(O)O[C@H](CO)[C@@H](O[C@@H]2O[C@H](CO)[C@@H](O[C@@H]3O[C@H](CO)[C@@H](O[C@H]4O[C@H](CO)[C@@H](O)[C@H](O)[C@H]4[N+](C)(C)C)[C@H](O)[C@H]3NC(C)=O)[C@H](O)[C@H]2NC(C)=O)[C@@H]1O", "note": "(stereo partly shown) [TMG-chitotriomycin]", "values": [{"measurement": "Activity toward glycoconjugate-lytic β-GlcNAcases from plant and human", "setting": "[10]", "value": "not active"}]}
{"smiles": "Cc1nnc(CNCCN2C(=O)c3cccc4cccc(c34)C2=O)s1", "note": "[Q1, 2-(2-(((5-methyl-1,3,4-thiadiazol-2-yl)methyl)amino)ethyl)-1H-benzo[de]isoquinoline-1,3(2H)-dione]", "values": [{"measurement": "Ki", "setting": "[2]", "value": 2.15, "unit": "µM"}, {"measurement": "Type of inhibition toward HsHex (Dixon plots)", "setting": "[2]; Dixon plots", "value": "competitive inhibitor"}, {"measurement": "Ki", "setting": "[3]", "value": 4.28, "unit": "µM"}, {"measurement": "Type of inhibition toward OfHex1 (Dixon plots)", "setting": "[3]", "value": "competitive inhibitor"}, {"measurement": "Ki", "setting": "[4]", "value": "> 100", "unit": "µM"}, {"measurement": "Inhibition of OfHex1-W490A at 100 µM", "setting": "[4]; 100 µM", "value": "could not inhibit"}]}
